NTR1 ag = agonists of human neurotensin receptor NTR1; P30989; NTR1-U2OS beta-arrestin-GFP spot imaging, agonist mode; activation, % at 20 µM; hit rate 0.17% among 330,000;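 active = activation at or above 40% of the spot to cytoplasm intensity ratio, with at least 20 cells analyzed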;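 note: 0% = DMSO without peptide and 100% = 100 nM NTR1 peptide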
Target sequence (P30989 whole entry, looked up): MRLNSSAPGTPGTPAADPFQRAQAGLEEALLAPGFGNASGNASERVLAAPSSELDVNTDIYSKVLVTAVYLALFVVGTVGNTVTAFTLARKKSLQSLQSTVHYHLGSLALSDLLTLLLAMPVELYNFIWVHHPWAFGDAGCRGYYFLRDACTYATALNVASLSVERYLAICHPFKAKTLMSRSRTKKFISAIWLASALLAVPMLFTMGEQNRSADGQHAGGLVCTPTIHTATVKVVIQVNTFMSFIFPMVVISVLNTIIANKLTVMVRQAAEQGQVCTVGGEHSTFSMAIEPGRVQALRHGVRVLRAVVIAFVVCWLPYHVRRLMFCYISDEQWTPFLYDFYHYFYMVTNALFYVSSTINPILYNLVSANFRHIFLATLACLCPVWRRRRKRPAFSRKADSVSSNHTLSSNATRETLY
OX1R antag-1 = blocks the human orexin 1 receptor. CHO/OX1R cells, Fluo-8 calcium fluorescence, orexin A. inhibition, % at 5 µM. hit rate 0.43% among 330,000;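 active = inhibition above its plate's threshold, mean inhibition of all tested compounds on the plate plus 3 SD, cut at about 37% in these data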;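 note: 0% = orexin A challenge wells and 100% = SB-334867-A antagonist wells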
CHO parental Ca = counter-screen: ATP calcium response change in parental CHO cells; AID 463079; parental CHO-K1, ATP-induced calcium, Fluo-8 fluorescence; hit rate 0.63% among 330,000; inhibition, % at 5.6 µM;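 active = inhibition above that plate's mean sample inhibition plus 3 SD, cut at about 26% in these data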;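 note: 0% = ATP-challenged DMSO wells and 100% = DMSO wells without ATP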
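Material: parental CHO cells / Compound: single nominal dose of 5.6 µM per compound / Signal: Fluo-8 fluorescence / Replicates: singlicate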
TAAR1 antag = human TAAR1 antagonism | hit rate 1.5% among 360,000 | inhibition, % at 3 µM | Q96RJ0 | AID 624466 | CHO RD-HGA16 TAAR1, Fluo-8 calcium fluorescence, antagonist;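 active = inhibition above a per-plate cutoff, the mean inhibition of test compounds on that plate plus 3 SD, cut at about 49% in these data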;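 note: 0% = DMSO plus EC80 beta-PEA response and 100% = DMSO alone without agonist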
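Test system: RD-HGA16 CHO cells with stable hTAAR1 and Gα16 / Probe or stimulus: EC80 β-phenethylamine stimulus / Times: seeding 17-24 h prior, 75-min 37 °C, 30-min RT dye loading / Detection: Fluo-8 calcium-sensitive fluorescence / Read-out basis: % inhibition scaled between DMSO and EC80 PEA controls / Repeats: singlicate, one well per test compound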
TAAR1 agonist = agonists of human TAAR1. activation, % at 3 µM. Q96RJ0. CHO RD-HGA16 TAAR1, Fluo-8 calcium fluorescence; vehicle wells 0%, saturating PEA agonist 100%. hit rate 0.99% among 360,000;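 active = activation above the mean activation of all test compounds in the run plus 3 SD, cut at about 38% in these data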
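test system = CHO RD-HGA16 cells carrying human TAAR1 plus Gα16 | schedule = 17-24 h seeding, 75 min 37 °C dye, 30 min RT | compound dosing = 3 µM single concentration | control set = DMSO and PEA EC100 | replicates = n 1 | signal = Fluo-8 fluorescence, 5 s baseline then 140 s kinetic read | measure = percent activation vs PEA EC100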
OX1R antag-2 = blocks the human orexin 1 receptor | inhibition, % at 6.6 µM | AID 485270 | OX1R-expressing cells, FRET antagonist read-out | O43613 | hit rate 1.8% among 330,000; in the data active = inhibition mostly above about 38%, no sharp cut-off; inactive = mostly below about 40%;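 note: 0% = agonist challenge alone and 100% = reference antagonist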
Numbers without * were called inactive; · = no result shown. Shown are actives, neighbours in structure and some others; about 4% of the full set was active somewhere.

SMILES	NTR1 ag	OX1R antag-1	CHO parental Ca	TAAR1 antag	TAAR1 agonist	OX1R antag-2
Cc1cccc(CCNC(=O)CCS(=O)(=O)c2cc3c(cc2C)NC(=O)CO3)c1	0	-19	-11	-26	34	15
O=C(Nc1ccc(Cl)cc1)c1nc[nH]c1C(=O)NCCCCNC(=O)c1[nH]cnc1C(=O)Nc1ccc(Cl)cc1	4	-10	13	52*	13	6
O=C(CCN1C(=O)c2ccccc2S1(=O)=O)NCc1ccccc1Cl	2	·	·	11	2	·
O=C(N[C@H](C(=O)N1CCC[C@H]1C(=O)NCc1ccccc1)C1CCCCC1)c1ccc(Cl)cc1Cl	·	·	·	-11	-2	·
CC(C)CC(=O)NC(=S)Nc1ccc(S(=O)(=O)NC(C)(C)C)cc1	2	7	-6	13	10	26
COc1ccc(CCNS(=O)(=O)c2cccc3nsnc23)cc1OC	0	-22	-11	17	11	22
Cc1noc(C)c1S(=O)(=O)N(CC(=O)NCc1ccc2c(c1)OCO2)c1ccc(C(C)C)cc1	2	-8	-13	-17	-3	8
O=S(=O)(c1ccc2c(c1)OCCO2)N1CCN(c2ncnc3sccc23)CC1	2	20	40*	13	10	61
CCN1C(=O)[C@H]2[C@@H](c3ccc(C)cc3)N3C(=O)N(c4cccc(F)c4)C(=O)[C@@]3(Cc3ccc(Cl)cc3)[C@H]2C1=O	4	-6	-9	6	6	56*
Cc1ccccc1NC(=O)c1cc(S(=O)(=O)N2CCOCC2)ccc1F	-1	0	-1	8	7	47*
O=C(NCCNC(=O)c1ccccn1)c1ccc(-c2ccccc2)cc1	0	-27	-23	9	12	16
COc1ccc(CCNC(=O)C(=O)NCC2OCCCN2S(=O)(=O)c2cc(C)ccc2C)cc1 (stereo not drawn)	0	-29	-30	-4	5	29
COc1ccc(-n2ccnc2)cc1	-1	-3	2	15	2	3
COc1ccc(CN2CC[C@H]3C=CC[C@@H](C(=O)NCCc4ccccc4)[C@H]3C2=O)cc1OC	-2	20	-17	2	15	70*
COc1ccc(CNC(=O)C(C)N(Cc2ccccc2OC)C(=O)c2snc(C(N)=O)c2N)cc1 (stereo not drawn)	1	-24	-14	51*	15	21
C[C@@H]1COC(=O)[C@H](NC(=O)OCC2c3ccccc3-c3ccccc32)C/C=C\C[C@@H](CC(=O)N(CCO)Cc2ccccc2)C(=O)N1	6	-30	-24	·	·	5
Cc1ccccc1C1=NC(C(F)(F)F)(C(F)(F)F)c2c(n(C)c(=O)n(C)c2=O)N1	3	-12	-3	-15	5	18
Cc1c(NC(=S)NC(=O)c2sc3ccccc3c2Cl)cccc1C(=O)O	2	-6	1	6	2	4
N#Cc1c(Cl)nsc1NC(=O)c1ccccc1	0	-5	7	-2	16	61*
Cc1cccc(C)c1NC(=O)COC(=O)c1c2c(nc3ccccc13)/C(=C\c1ccc3c(c1)OCO3)CCC2	·	45	38	53*	26	39
COc1ccccc1Nc1nc(-c2sc(NC(=O)c3ccccc3)nc2C)cs1	3	-21	-15	9	0	24
CO/N=C/NC(=O)c1c(OC)ccnc1Oc1ccc(F)cc1	0	-14	-4	-18	3	6
CCCCN(C(=O)c1ccc(NC2CC2)c([N+](=O)[O-])c1)c1c(N)n(CCCC)c(=O)[nH]c1=O	-1	·	·	4	-2	·
C=CCn1c(SCC(=O)c2cc(C)n(C(C)COC)c2C)nc2sc(C)c(C)c2c1=O (stereo not drawn)	12	-6	36*	24	10	10
O=C(CCN=C1NS(=O)(=O)c2ccccc21)OCC(=O)c1ccc(F)cc1	0	10	-15	7	2	12
Cc1ccc(/C=N/NC(=O)CSc2nnc(-c3ccccc3)n2-c2ccc(Cl)cc2)o1	6	-38	-14	27	11	18
Cc1cccc(NC(=O)c2sc3nc4c(c(-c5cccs5)c3c2N)CN(C)CC4)c1	4	-13	-12	-8	3	76*

Assay outcomes from PubChem.
